The text below walks through data of ChEMBL document CHEMBL2163304, “Strynuxlines A and B, alkaloids with an unprecedented carbon skeleton from Strychnos nux-vomica” (J Nat Prod, 2012).

Common to all, as to type: functional, cell-based
One assay has as its system SW480. Description: Cytotoxicity against human SW480 cells after 48 hrs by MTT assay. The conditions noted are these: SW480, 48 h. The procedure, abridged:
(§1)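 Human tumour cells were seeded in 96-well plates at an initial density of 1 × 10^5 cells/mL. Adherent lines were allowed to attach for 12 h before dosing, and HL-60 suspension cells were seeded just before dosing. Cells were exposed to […], 0.32, 1.6, 8 and 40 μM for 48 h, in triplicate, with cisplatin and paclitaxel as positive controls. Viability was read by MTT and growth curves were plotted.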
(In general: Tetrazolium assays rely on reduction of a dye to a coloured formazan, in cell work by metabolically active cells.)

For the next assay, the system named is MCF7. Description: Cytotoxicity against human MCF7 cells after 48 hrs by MTT assay. The conditions noted are these: MCF7, 48 h. The method, boiled down: as §1
The subject of the next assay is A549. Description: Cytotoxicity against human A549 cells after 48 hrs by MTT assay. The conditions noted are these: A549, 48 h. The procedure, abridged:
as §1

For a further assay, the system named is SMMC-7721. Description: Cytotoxicity against human SMMC7721 cells after 48 hrs by MTT assay. The conditions noted are these: SMMC-7721, 48 h. The procedure, abridged:
as §1

For another assay, the system named is HL-60. Description: Cytotoxicity against human HL60 cells after 48 hrs by MTT assay. The conditions noted are these: HL-60, 48 h. The method, boiled down:
as §1

pIC50: −log10 of the molar value.

Consider `O=C1C[C@@H]2OCC=C3C[N+]4([O-])CC[C@]56c7ccccc7N1[C@H]5[C@H]2[C@H]3C[C@@H]64` (stereo not given in full), for which the negative logarithm of the IC50 (pIC50) in the assay with SW480, in the assay with MCF7, in the assay on A549, in the assay with SMMC-7721 and in the assay on HL-60 was below 4.40 each time.
With `COc1ccc2c(c1)[C@@]13CCN4CC5=CCO[C@H]6CC(=O)N2[C@H]1[C@H]6[C@H]5C[C@H]43`, the pIC50 in the assay with SW480, with MCF7, in the assay on A549, in the assay with SMMC-7721 and in the assay with HL-60 was below 4.40 throughout.
On to `COC1=C2CN(C)CC[C@]34C(=O)C[C@@H]2[C@H]2[C@H](CC(=O)N(c5ccccc53)[C@@H]24)OC1`, for which the pIC50 in the assay with SW480, with MCF7, in the assay on A549, in the assay on SMMC-7721 and in the assay with HL-60 was below 4.40 throughout.
Turning to `COc1ccc2c(c1)N1C(=O)C[C@@H]3OCC=C4CN5CC[C@]26[C@@H]5C[C@@H]4[C@@H]3[C@H]16`, the pIC50 in the assay with SW480, in the assay with MCF7, in the assay with A549, in the assay on SMMC-7721 and with HL-60 was below 4.40 in each case.
As to `COc1cc2c(cc1OC)[C@@]13CC[N+]4([O-])CC5=CCO[C@H]6CC(=O)N2[C@H]1[C@H]6[C@H]5C[C@@H]34` (stereo not given in full), the pIC50 in the assay on SW480, with MCF7, with A549, with SMMC-7721 and in the assay with HL-60 was below 4.40 throughout.
As for `C/C=C1/CN2CC[C@@]34c5ccccc5N5/C=C6/[C@H]7C[C@@H]8N(CC[C@@]89c8ccccc8N(/C=C(/[C@H]1C[C@H]23)[C@H]54)[C@@H]69)C/C7=C/C` [BISNORDIHYDROTOXIFERINE], the pIC50 in the assay with SW480, in the assay on MCF7, in the assay with A549, with SMMC-7721 and with HL-60 was below 4.40 each time.
With `COc1cc2c(cc1OC)[C@@]13CCN4CC5=CCO[C@H]6CC(=O)N2[C@H]1[C@H]6[C@H]5C[C@H]43` [BRUCINE], the negative-log IC50 (pIC50) in the assay on SW480, with MCF7, in the assay on A549, in the assay on SMMC-7721 and with HL-60 was below 4.40 throughout.
As for `CN1CC[C@]23C(=O)C[C@H]4C(=CCO[C@H]5CC(=O)N(c6ccccc62)[C@H]3[C@H]54)C1` [ICAJINE], the pIC50 with SW480, in the assay with MCF7, in the assay with A549, in the assay on SMMC-7721 and with HL-60 was below 4.40 in each case.
With `COc1cc2c(cc1OC)[C@]13CCN4C/C(=C/CO)[C@H](C[C@H]41)C1=CCC(=O)N2[C@@H]13` [ISOBRUCINE], the pIC50 with SW480, with MCF7, in the assay on A549, in the assay on SMMC-7721 and in the assay with HL-60 was below 4.40 each time.
Regarding `O=C1CC=C2[C@H]3C[C@@H]4N(CC[C@@]45c4ccccc4N1[C@@H]25)C/C3=C/CO` [ISOSTRYCHNINE], the pIC50 in the assay with SW480, with MCF7, in the assay with A549, with SMMC-7721 and with HL-60 was below 4.40 throughout.
Consider `COc1cc2c(cc1OC)[C@@]13CCN(C)CC4=CCO[C@H]5CC(=O)N2[C@H]1[C@H]5[C@H]4CC3=O` [NOVACINE], for which the pIC50 with SW480, in the assay on MCF7, with A549, in the assay with SMMC-7721 and with HL-60 was below 4.40 throughout.
Turning to `COc1cc2c(cc1OC)[C@@]13CCN4CC5=CCO[C@H]6CC(=O)N2[C@H]1[C@H]6[C@H]5C[C@]43O` [PSEUDOBRUCINE], the pIC50 in the assay with SW480, in the assay with MCF7, with A549, in the assay with SMMC-7721 and with HL-60 was below 4.40 throughout.
For `O=C1C[C@@H]2OCC=C3CN4CC[C@]56c7ccccc7N1[C@H]5[C@H]2[C@H]3C[C@]46O` [PSEUDOSTRYCHNINE], the pIC50 with SW480, in the assay on MCF7, with A549, with SMMC-7721 and with HL-60 was below 4.40 in each case.
Take `C[N+]12CC[C@@]34c5ccccc5N5C(=O)C[C@@H]6OCC=C(C1)[C@H](C[C@@H]32)[C@@H]6[C@H]54` (stereo not given in full) [STRYCHNINE METHIODIDE]: the pIC50 in the assay on SW480, in the assay on MCF7, in the assay on A549, with SMMC-7721 and with HL-60 was below 4.40 in each case.
As to `O=C1C[C@@H]2OCC=C3CN4CC[C@]56c7ccccc7N1[C@H]5[C@H]2[C@H]3C[C@H]46` [STRYCHNINE], the pIC50 with SW480, with MCF7, in the assay on A549, with SMMC-7721 and in the assay on HL-60 was below 4.40 in each case.
For `COc1cc2c3c4n(c2cc1OC)C(=O)C[C@@H]1OCC=C2CN(CC3)C(=O)C[C@@H]2[C@H]41` [STRYNUXLINE A], the pIC50 in the assay on SW480 was 4.88; in the assay on MCF7, 4.91; in the assay on A549 it was 4.77; with SMMC-7721, 5.03; in the assay with HL-60 it was 5.15.
The matching figures for `O=C1C[C@H]2C3=CCO[C@H]4CC(=O)n5c(c(c6ccccc65)CCN1C3)[C@H]42` [STRYNUXLINE B]: 4.72, 4.95, 4.74, 4.80 and 4.78.
The matching figures for `CN1CC[C@]23C(=O)C[C@H]4C(=CCO[C@H]5CC(=O)N(c6c(O)cccc62)[C@H]3[C@H]54)C1` [VOMICINE]: below 4.40, below 4.40, below 4.40, below 4.40 and below 4.40.

The term pIC50 denotes the negative decadic logarithm of the IC50, by convention in mol/L.
